We go through one molecule from ChEMBL document CHEMBL4339200, “Structure-based Discovery of Phenyl (3-Phenylpyrrolidin-3-yl)sulfones as Selective, Orally Active RORγt Inverse Agonists” (ACS Med Chem Lett, 2019).

As a reminder, the EC50 is the concentration giving half of the maximal effect. High values mean weaker potency, low ones greater potency. In general, fraction unbound refers to the share of the substance not bound to proteins or other matrix. One may read the IC50 as the midpoint of a concentration-inhibition curve. A higher IC50 goes with weaker potency. What is called AUC is concentration integrated over time. In general, half-life refers to how long it takes for the measured level to halve. A low value points to rapid decline. By clearance is commonly meant the volume of plasma or blood freed of the substance per unit of time. Usually Tmax stands for the time at which the peak concentration occurs.

The target of series [1] is T1, Nuclear receptor subfamily 1 group I member 2 (Homo sapiens, UniProt O75469).
T1 sequence (O75469 whole entry): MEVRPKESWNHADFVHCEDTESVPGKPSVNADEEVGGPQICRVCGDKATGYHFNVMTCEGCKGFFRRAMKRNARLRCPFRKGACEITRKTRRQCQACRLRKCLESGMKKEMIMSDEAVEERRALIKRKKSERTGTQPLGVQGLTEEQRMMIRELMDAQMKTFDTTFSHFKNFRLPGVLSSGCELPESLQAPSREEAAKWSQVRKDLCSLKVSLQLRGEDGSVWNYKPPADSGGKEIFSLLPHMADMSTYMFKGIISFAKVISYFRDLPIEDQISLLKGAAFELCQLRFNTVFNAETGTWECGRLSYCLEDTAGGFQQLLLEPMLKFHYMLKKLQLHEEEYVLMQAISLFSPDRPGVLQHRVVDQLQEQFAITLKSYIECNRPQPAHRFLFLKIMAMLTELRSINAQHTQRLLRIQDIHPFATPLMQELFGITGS
Kind of series: Transactivation of PXR in human HepG2 cells. In kind it is ADME, cell-based.

The next series deals with T2, PXR (NR1I2) (Homo sapiens, UniProt O75469).
T2 sequence (O75469 whole entry): T1 sequence (O75469 whole entry)
Kind of series: Transactivation of PXR in human HepG2 cells relative to rifampicin. In kind it is ADME, cell-based. Particulars: read-out: %max.

Series [2] can be described thus: Stability in mouse liver microsomes assessed as parent compound remaining after 10 mins. Type of series: ADME, Microsome. Particulars: read-out: Stability. A digest of the protocol:
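Rough stability screen: compound incubated with mouse liver microsomes for 10 min, reported as percentage of parent remaining.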
A general note: Microsomes from liver hold many membrane-bound enzymes, among them those of drug oxidation.

Series [3] can be described thus: Protein binding in human plasma assessed as unbound fraction. In kind it is ADME, cell-free.
Series [4] is described as follows: Protein binding in mouse plasma assessed as unbound fraction. In kind it is ADME, cell-free.
Series [5] deals with T3, Nuclear receptor ROR-beta (Homo sapiens) (UniProt Q92753).
T3 sequence (whole entry): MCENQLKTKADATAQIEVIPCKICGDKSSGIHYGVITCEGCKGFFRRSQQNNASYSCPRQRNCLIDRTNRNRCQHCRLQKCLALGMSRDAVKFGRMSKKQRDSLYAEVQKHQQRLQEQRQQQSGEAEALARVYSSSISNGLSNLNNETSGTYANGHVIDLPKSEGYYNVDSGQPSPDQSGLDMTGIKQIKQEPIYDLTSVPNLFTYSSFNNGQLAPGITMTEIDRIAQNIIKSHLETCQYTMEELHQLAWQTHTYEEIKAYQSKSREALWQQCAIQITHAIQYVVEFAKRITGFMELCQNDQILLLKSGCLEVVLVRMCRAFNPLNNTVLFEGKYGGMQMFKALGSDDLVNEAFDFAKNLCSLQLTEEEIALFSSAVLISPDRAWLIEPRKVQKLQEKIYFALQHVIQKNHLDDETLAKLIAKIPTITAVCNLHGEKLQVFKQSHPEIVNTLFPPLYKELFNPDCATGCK
Kind of series: Inverse agonist activity at GAL4-fused RORbeta LBD (200 to 559 residues) (unknown origin) expressed in human Jurkat cells measured after 18 hrs by native IL17 promoter driven steady-glo luciferase assay. In kind it is cell-based.

The target in series [6] is T3, Nuclear receptor ROR-beta (Homo sapiens). In words: Agonist activity at GAL4-fused RORbeta LBD (200 to 559 residues) (unknown origin) expressed in human Jurkat cells measured after 18 hrs by native IL17 promoter driven steady-glo luciferase assay. In kind it is cell-based.
Another series has as its target T4, Cytochrome P450 1A2 (Homo sapiens, UniProt P05177).
T4 sequence (P05177 whole entry): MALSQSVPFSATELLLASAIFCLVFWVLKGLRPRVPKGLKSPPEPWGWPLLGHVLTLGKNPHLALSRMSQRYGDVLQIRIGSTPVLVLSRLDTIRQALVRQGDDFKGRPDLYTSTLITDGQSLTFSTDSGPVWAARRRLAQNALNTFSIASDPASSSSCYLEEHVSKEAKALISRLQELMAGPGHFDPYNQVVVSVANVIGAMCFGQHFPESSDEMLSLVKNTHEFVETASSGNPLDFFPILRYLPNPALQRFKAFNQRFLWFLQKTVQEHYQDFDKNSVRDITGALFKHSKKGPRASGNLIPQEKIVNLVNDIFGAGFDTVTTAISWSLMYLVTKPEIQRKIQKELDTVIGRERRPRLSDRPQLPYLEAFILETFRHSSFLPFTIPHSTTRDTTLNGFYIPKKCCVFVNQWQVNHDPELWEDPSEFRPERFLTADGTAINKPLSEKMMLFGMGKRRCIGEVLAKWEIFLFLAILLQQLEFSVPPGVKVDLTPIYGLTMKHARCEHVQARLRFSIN
Kind of series: Inhibition of CYP1A2 (unknown origin). Type of series: ADME.

The target in the next series is Cytochrome P450 2C9 (Homo sapiens, UniProt P11712). In words: Inhibition of CYP2C9 (unknown origin). Type of series: ADME.
In the next series the target is Cytochrome P450 2D6 (Homo sapiens, UniProt P10635). Kind of series: Inhibition of CYP2D6 (unknown origin). Type of series: ADME.
Series [7] can be described thus: AUC in Balb/c mouse at 2 mg/kg, iv. In kind it is ADME, organism-based. As to conditions: in vivo. A digest of the protocol:
(§1)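 Balb/c mice given a single intravenous dose of 2 mg/kg or an oral dose of 10 mg/kg. Plasma exposure was followed to derive Cmax, Tmax, AUC, t1/2, clearance, Vss and oral bioavailability (F).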

Series [8] in a line: Half life in Balb/c mouse at 2 mg/kg, iv. Type of series: ADME, organism-based. Particulars: in vivo. The gist of the method: as §1
The nature of series [9]: Clearance in Balb/c mouse at 2 mg/kg, iv. As to conditions: in vivo. Type of series: ADME, organism-based. A digest of the protocol:
as §1

A short description of series [10]: Volume of distribution at steady state in Balb/c mouse at 2 mg/kg, iv. In kind it is ADME, organism-based. Particulars: in vivo, read-out: Vdss. The gist of the method:
as §1

Series [11] can be described thus: Tmax in Balb/c mouse at 10 mg/kg, po. Type of series: ADME, organism-based. As to conditions: in vivo. The gist of the method:
as §1

The nature of series [12]: AUC in Balb/c mouse at 10 mg/kg, po. Type of series: ADME, organism-based. As to conditions: in vivo. A digest of the protocol:
as §1

The test system of series [13] is Mus musculus. Kind of series: Inhibition of IL2/IL23-induced IL17F production in po bid dosed C57BL/6 mouse treated 30 mins prior to 24 hrs IL2 challenge followed by IL2/IL23 addition at 0,7 and 23 hrs measured after 7 hrs post last IL2/IL23 challenge. In kind it is functional, organism-based. The gist of the method:
(§2)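 Naive mice were challenged three times with IL-2 plus IL-23 (first at 0 and 7 h) and dosed orally bid at 5, 15 or 50 mg/kg. Serum cytokines were measured 7 h after the final IL-2/IL-23 administration. An anti-IL-23 antibody served as positive control.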

Series [14] deals with Mus musculus. Kind of series: Inhibition of IL2/IL23-induced IL17A production in po bid dosed C57BL/6 mouse treated 30 mins prior to 24 hrs IL2 challenge followed by IL2/IL23 addition at 0,7 and 23 hrs measured after 7 hrs post last IL2/IL23 challenge. Type of series: functional, organism-based. The gist of the method:
as §2

Series [15] concerns Mus musculus. Kind of series: Inhibition of IL2/IL23-induced IL22 production in po bid dosed C57BL/6 mouse treated 30 mins prior to 24 hrs IL2 challenge followed by IL2/IL23 addition at 0,7 and 23 hrs measured after 7 hrs post last IL2/IL23 challenge. In kind it is functional, organism-based. A digest of the protocol:
as §2

The subject of series [16] is Mus musculus. Kind of series: Inhibition of IL2/IL23-induced IL6 production in po bid dosed C57BL/6 mouse treated 30 mins prior to 24 hrs IL2 challenge followed by IL2/IL23 addition at 0,7 and 23 hrs measured after 7 hrs post last IL2/IL23 challenge. Type of series: functional, organism-based. The gist of the method:
as §2

Structures are written as SMILES. Activity calls are given as the source filed them. The rule behind the calls is not given here.

Chain of Cytochrome P450 2C9 (P11712 whole entry): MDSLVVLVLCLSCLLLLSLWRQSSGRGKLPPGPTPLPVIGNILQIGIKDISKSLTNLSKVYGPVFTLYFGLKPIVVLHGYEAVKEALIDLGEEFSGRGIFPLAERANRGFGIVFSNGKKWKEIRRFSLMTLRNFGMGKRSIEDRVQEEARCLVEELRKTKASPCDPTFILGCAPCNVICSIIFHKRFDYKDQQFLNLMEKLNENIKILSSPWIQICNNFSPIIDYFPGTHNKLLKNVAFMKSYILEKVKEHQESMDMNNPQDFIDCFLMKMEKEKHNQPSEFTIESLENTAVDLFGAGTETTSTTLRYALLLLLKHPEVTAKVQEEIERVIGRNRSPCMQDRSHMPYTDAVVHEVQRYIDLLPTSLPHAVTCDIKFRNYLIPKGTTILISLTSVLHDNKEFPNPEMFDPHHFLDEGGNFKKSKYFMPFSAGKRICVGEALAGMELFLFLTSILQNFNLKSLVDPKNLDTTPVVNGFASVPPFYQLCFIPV
Chain of Cytochrome P450 2D6 (P10635 whole entry): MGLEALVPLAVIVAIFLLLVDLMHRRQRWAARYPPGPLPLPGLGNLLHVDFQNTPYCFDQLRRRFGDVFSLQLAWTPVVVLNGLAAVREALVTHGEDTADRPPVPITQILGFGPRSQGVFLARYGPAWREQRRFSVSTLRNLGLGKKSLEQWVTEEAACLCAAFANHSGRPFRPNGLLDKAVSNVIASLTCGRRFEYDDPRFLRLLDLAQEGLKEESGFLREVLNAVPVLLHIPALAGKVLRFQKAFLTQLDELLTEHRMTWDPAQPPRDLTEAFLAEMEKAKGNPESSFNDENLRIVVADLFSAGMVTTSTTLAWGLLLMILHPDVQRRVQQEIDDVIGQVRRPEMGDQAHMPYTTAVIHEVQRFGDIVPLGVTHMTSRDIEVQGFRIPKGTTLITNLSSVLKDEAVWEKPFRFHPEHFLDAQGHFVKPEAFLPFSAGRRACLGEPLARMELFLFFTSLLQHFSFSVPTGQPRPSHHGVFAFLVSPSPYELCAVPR

Molecule `O=C(O)[C@H]1CC[C@H](C(=O)N2CC[C@](c3ccc(C(F)(C(F)(F)F)C(F)(F)F)cc3)(S(=O)(=O)c3ccc(F)cc3)C2)CC1` displayed a concentration for a half-maximal effect (EC50) in series [1] greater than 50 µM. For the same molecule, the Emax at PXR (NR1I2) amounted to 18%. Further, the remaining at 10 min in series [2] is 86%. In addition, the fraction unbound in [3] turned out to be 0.037; in series [4], 0.105. Further, the result in [5] and in series [6] was inactive. Further, the IC50 on Cytochrome P450 1A2, on Cytochrome P450 2C9 and at Cytochrome P450 2D6 was greater than 20 µM each time. Moreover, the AUC was found to be 7.4 µM·h in series [7] and 36.6 µM·h in [12]. Also, the half-life in series [8] is 7.2 h. In series [9], this molecule yielded a clearance of 0.432 L/h/kg. Besides, the Vd in series [10] turned out to be 3.4 L/kg. Besides, the time of peak concentration (Tmax) in [11] came to 2 h. The inhibition result with Mus musculus [13], in the series with Mus musculus [14], in the series with Mus musculus [15] and in the series with Mus musculus [16] was “Dose-dependent effect” throughout.
